CHT PAM: allosteric activators of human choline transporter CHT; Q9GZV3; CHT-expressing cells, membrane potential dye, choline EC20; stronger effect = higher value; LV-AA mutant CHT in HEK293 cells; B-score at 10 µM; 0.49% of 310,000 active; AID 488977;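 active = initial fluorescence not abnormally high and integrated response B-score, plate-corrected, over 3 SD above library mean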
Cl transport mod: modulates chloride dependent transport by human KCC2. Q9H2X9. KCC2 cells, thallium flux FluoZin-2 fluorescence. B-score of Tl+ flux slope (higher = more flux/activation; lower = inhibition) at 10 µM. 2.2% of 190,000 active;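 active = thallium flux slope and its plate-corrected score both differing from the plate sample mean at a set confidence after two filtering rounds, in either direction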;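 also: slope of fluorescence scaled to starting intensity during 10 to 20 s after thallium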
Target sequence (Q9H2X9 whole entry, looked up): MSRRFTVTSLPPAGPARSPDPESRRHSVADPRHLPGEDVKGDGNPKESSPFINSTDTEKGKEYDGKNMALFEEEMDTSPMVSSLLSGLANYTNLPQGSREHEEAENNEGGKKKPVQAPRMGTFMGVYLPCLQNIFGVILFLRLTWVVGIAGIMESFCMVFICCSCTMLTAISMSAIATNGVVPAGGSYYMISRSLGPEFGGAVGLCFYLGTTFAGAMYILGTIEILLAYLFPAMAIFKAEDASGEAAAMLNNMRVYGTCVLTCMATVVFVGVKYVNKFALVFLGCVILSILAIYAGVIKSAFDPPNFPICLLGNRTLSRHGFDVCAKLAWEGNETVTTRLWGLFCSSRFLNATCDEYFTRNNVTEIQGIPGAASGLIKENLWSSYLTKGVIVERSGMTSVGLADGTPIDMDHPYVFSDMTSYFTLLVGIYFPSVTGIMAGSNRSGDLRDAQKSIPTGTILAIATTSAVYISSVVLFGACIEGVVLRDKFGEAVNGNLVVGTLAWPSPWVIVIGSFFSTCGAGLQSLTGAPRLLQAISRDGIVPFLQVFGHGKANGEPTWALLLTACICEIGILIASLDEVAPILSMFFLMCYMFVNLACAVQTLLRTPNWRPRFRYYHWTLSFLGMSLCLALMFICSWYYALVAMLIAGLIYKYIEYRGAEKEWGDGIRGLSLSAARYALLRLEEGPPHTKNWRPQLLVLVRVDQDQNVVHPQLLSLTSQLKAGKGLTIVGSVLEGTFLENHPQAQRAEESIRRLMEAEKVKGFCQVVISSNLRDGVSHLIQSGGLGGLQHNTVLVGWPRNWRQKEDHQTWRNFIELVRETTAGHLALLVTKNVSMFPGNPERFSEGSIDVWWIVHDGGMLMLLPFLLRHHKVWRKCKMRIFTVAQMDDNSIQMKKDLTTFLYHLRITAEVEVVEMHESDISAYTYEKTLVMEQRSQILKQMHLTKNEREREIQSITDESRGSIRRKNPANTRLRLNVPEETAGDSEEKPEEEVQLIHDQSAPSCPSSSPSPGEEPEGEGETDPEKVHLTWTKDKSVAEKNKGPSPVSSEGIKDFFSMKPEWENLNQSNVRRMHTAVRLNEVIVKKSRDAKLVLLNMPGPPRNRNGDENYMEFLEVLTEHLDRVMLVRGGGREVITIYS
CHT block: human CHT choline transport inhibition. B-score at 10 µM. CHT-expressing cells, membrane potential dye, choline response; stronger effect = lower value. Q9GZV3. 0.86% of 310,000 active. AID 488975;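 active = B-score over 3 SD under the library average, and starting fluorescence ratio not unusually high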;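 also: choline stimulus applied at its EC90 after an EC20 pre-addition; B-score computed on integrated fluorescence ratio after choline addition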
Rad51 HR inh: blocks human Rad51 in homologous recombination | Q06609 | hRad51 DNA strand exchange, fluorescence dequenching | inhibition, % at 10 µM | 0.085% of 200,000 active | AID 1385;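 active = inhibition above 40% at the single screening dose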;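 also: 0% = DMSO control wells and 100% = blanks with heterologous ssDNA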
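Test system – preformed human Rad51 ssDNA filaments · Reagent – Donor/quencher-labelled 47-bp dsDNA substrate · Incubation – 37 °C 15-min filament assembly, 30-min compound preincubation, 15-min exchange · Signal – FRET fluorescence dequenching, excitation 485 nm, emission 520 nm · Read-out – percent inhibition from fluorescence, normalised to plate control and blank means · Benchmarks – plate control and blank wells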
KCC2 sec1: confirmation of human KCC2 transport modulators | shares compounds with Cl transport mod | HEK293-KCC2, thallium flux, FluoZin2 fluorescence; stronger effect = higher value | normalised thallium flux (F/F0 slope) at 10 µM | 15% of 3,700 active | AID 1713;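 active = thallium flux slope above the same plate's solvent-only control mean plus 3 SD; inconclusive = the two replicate wells disagree; inactive = no significant difference from solvent-only control wells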
KCC2 bumet counter: bumetanide-insensitive thallium flux in KCC2 cells with ouabain, counter-screen. HEK293-KCC2 + bumetanide/ouabain, thallium flux FluoZin2; stronger effect = higher value. shares compounds with Cl transport mod. normalized thallium flux at 10 µM. AID 1714. 49% of 3,700 active;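 active = thallium entry rate above the same plate's blocked-transporter control wells by more than 3 SD; inconclusive = the two repeat wells disagree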;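 also: raw slope of fluorescence over initial fluorescence between 10 and 20 s after thallium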
KCC2 secondary2: confirmation of human KCC2 transport modulators; 23% of 3,700 active; shares compounds with Cl transport mod; HEK293-KCC2, thallium flux FluoZin2 fluorescence; actives lie on both sides; F/F0 rise rate, 10–20 s post-thallium; normalized thallium flux at 10 µM;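 active = thallium flux slope more than 3 SD above or below the plate's solvent-only control mean, mostly below; inconclusive = the two repeat wells disagreed; inactive = no significant shift from solvent-only controls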;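 also: raw slope with 0.1% DMSO as baseline and bumetanide as block control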
HEK293 Tl flux: parental HEK flux effect, counter-screen; shares compounds with Cl transport mod; HEK293 parental cells, thallium flux FluoZin2, ouabain; baseline-ratio fluorescence slope, 10–20 s after thallium; thallium flux rate (normalised fluorescence) at 10 µM; 46% of 3,700 active; AID 1716;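 active = thallium flux rate significantly above the same plate's solvent-only control wells, beyond their mean plus 3 SD; inconclusive = the two replicate wells gave conflicting results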
KCC2 ouabain: confirmation of human KCC2 modulators with ouabain. shares compounds with Cl transport mod. HEK293-KCC2, thallium flux FluoZin2 fluorescence; bidirectional: low = inhibitor, high = activator. raw Tl+ flux slope (below DMSO = inhibition, above = activation) at 10 µM. 48% of 3,700 active;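 active = thallium flux slope beyond 3 SD from same-plate DMSO control mean in most replicates, usually higher, sometimes lower; inconclusive = repeat tests gave conflicting results; inactive = no significant difference from controls in most replicates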;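 also: slope of initial-normalized fluorescence between seconds 10 and 20 after thallium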
HEK counter2: parental HEK flux effect, counter-screen 2 | shares compounds with Cl transport mod | HEK293 parental, thallium flux FluoZin-2 fluorescence slope | thallium flux slope at 10 µM | 33% of 3,700 active | AID 1718;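 active = thallium flux slope above the same plate's solvent-control mean plus 3 SD in both duplicate wells; inconclusive = duplicate wells that disagreed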;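 also: run without ouabain in cells lacking the KCC2 cotransporter; slope of fluorescence scaled to its starting value between 10 and 20 s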
Starred values were filed as active, the others as inactive; i = inactive; ? = inconclusive; · = no result shown. This is a sample that favours compounds with a hit; in the whole collection about 2.6% have one here.

SMILES	CHT PAM	Cl transport mod	CHT block	Rad51 HR inh	KCC2 sec1	KCC2 bumet counter	KCC2 secondary2	HEK293 Tl flux	KCC2 ouabain	HEK counter2
COc1ccc(OCC(=O)N/N=c2\oc3c(OC)cccc3cc2C(N)=O)cc1	i	0.61	i	0	·	·	·	·	·	·
CC(C)Cc1cc(C(=O)Nc2sc3c(c2C#N)CCCC3)no1	i	4.1*	i	-5	0.012	0.019*	0.037	?	?	?
O=C1/C(=C/c2cccc(Br)c2)SC(=S)N1/N=C/c1cc([N+](=O)[O-])ccc1O	i	0.16	i	0	·	·	·	·	·	·
Cc1csc(NC(=O)C2CC(=O)N(Cc3ccco3)C2)n1 (stereo not drawn)	i	2.8*	i	-8	0.0058	0.0046	0.03	0.0078	0.019	0.0098
Fc1ccc(F)c(C2=NNC(=Nc3ccccc3F)SC2)c1	i	5.9*	i	-3	0.0067	0.011*	0.034	0.011*	0.026*	0.014*
CCc1nc(NC(C)C)c2oc3ccccc3c2n1	i	-1.7	i	5	·	·	·	·	·	·
Cn1cnnc1SC(C(=O)Nc1cc(Cl)cc(Cl)c1)c1ccccc1 (stereo not drawn)	i	0.56	i	0	·	·	·	·	·	·
CCC(=O)N1CCc2cc(S(=O)(=O)Nc3ccccc3C)ccc21	i	·	i	·	·	·	·	·	·	·
CCOc1ccc(CC(=N)C2=C(O)CC(C)(C)CC2=O)cc1OCC	i	-4.3*	i	-5	0.0075	0.0053	0.031	0.0064	0.02	?
Fc1ccc(-c2nnc(N3CCOCC3)c3ccccc23)cc1F	i	·	i	·	·	·	·	·	·	·
CCOC(=O)c1csc(Nc2nc3ccc(F)cc3s2)n1	i	27*	i	·	0.02*	0.079*	0.034	0.056*	0.057*	0.018*
O=C1CCc2ccc(NC(=O)C3CC3)cc2N1	i	1	i	27	·	·	·	·	·	·
O=C(CSc1nnc(Cc2ccccc2)o1)N1CCCC1	i	-0.54	i	11	·	·	·	·	·	·
Cc1ccc(S(=O)(=O)Cn2nnnc2C(C(C)C)N2CCN(Cc3ccco3)CC2)cc1 (stereo not drawn)	i	-2.5*	i	0	0.0074	0.0043	0.028	0.008	0.016	0.011
CCOc1ccc(NC(=S)NNC(=S)Nc2cccc(C(F)(F)F)c2)cc1	i	-1.9	i	11	·	·	·	·	·	·
CSCCC(=O)N1CCCC(CNC(=O)c2ccc(-c3ccccc3)cc2)C1 (stereo not drawn)	i	-5.8*	i	3	0.006	0.0049	0.021*	0.0075	0.013*	0.01
O=C(Cn1cnc2c(nnn2Cc2ccccc2)c1=O)c1ccc(Cl)cc1	i	-4.1*	i	6	0.01	?	?	0.008	0.018*	0.011
Cc1nnc(SCc2ccccc2F)n1NCc1cccs1	i	·	i	2	·	·	·	·	·	·
O=C(NNC(=S)NC(=O)c1ccccc1[N+](=O)[O-])c1ccc(Cl)cc1Cl	i	4.9*	i	12	0.011	0.016*	0.031	0.014*	?	0.011
O=C(c1cn(-c2ccccc2)nc1-c1ccccc1)N1CCOCC1	i	-0.085	i	4	·	·	·	·	·	·
COc1ccc(S(=O)(=O)N2CCN(Cc3ccccc3)CC2)c(C)c1	i	·	i	·	·	·	·	·	·	·
O=C(O)CCNc1cc2ccccc2cc1C(=O)O	i	5.6*	i	-1	0.0063	0.0048	0.031	0.0075	0.02	0.011
CN(NS(=O)(=O)c1ccc(Cl)cc1)c1nc(C(F)(F)F)nc2ccccc12	i	-2.9*	i	-6	0.0065	0.0055	0.029	?	0.018	0.01
C=CCc1cc(C(=O)N2CCCCC2)ccc1O	i	-1.2	i	-5	·	·	·	·	·	·
CCCCNC(=O)CSc1nc2ccsc2c(=O)n1CCCC(=O)NCCc1ccc(S(N)(=O)=O)cc1	i	0.21	i	0	·	·	·	·	·	·
SMILES	CHT PAM	Cl transport mod	CHT block	Rad51 HR inh	KCC2 sec1	KCC2 bumet counter	KCC2 secondary2	HEK293 Tl flux	KCC2 ouabain	HEK counter2
CCc1cc2cccc(C)c2nc1SCC(=O)NNC(=O)c1ccco1	i	·	i	-5	0.0096	0.01*	0.032	0.011*	0.021	0.011
COc1ccc(CN2C3CCCC2CC(NC(=O)Nc2ccccc2C)C3)cc1 (stereo not drawn)	i	2.5*	i	-1	0.0064	0.0046	0.027	?	0.017	0.01
FC(F)(F)c1nc2ccccc2[nH]1	i	0.027	i	19	·	·	·	·	·	·
CC(=O)OCCN(C)c1cc(SC(C)C)c2nonc2c1[N+](=O)[O-]	i	-0.041	i	8	·	·	·	·	·	·
Cc1ccc(C)c(OCc2cc(C(=O)NC3CCN(Cc4ccccc4)CC3)no2)c1	i	·	i	·	·	·	·	·	·	·
CCCCCn1c(CN2CCN(c3cccc(Cl)c3)CC2)nc2c1c(=O)n(C)c(=O)n2C	i	0.38	i	-7	·	·	·	·	·	·
COc1ccc2[nH]c(=O)c(CN(Cc3ccc(C)cc3)Cc3nnnn3CC3CCCO3)cc2c1 (stereo not drawn)	i	-0.25	i	-2	·	·	·	·	·	·
Cc1cc(NCCCCO)n2c(nc3ccccc32)c1C#N	i	-1.3	i	-6	·	·	·	·	·	·
O=C(CCc1ccccc1)NC(=S)Nc1cccc(Br)c1	i	4.8*	i	7	0.0082	0.011*	0.029	0.0086*	?	0.0096
CC(C)CCNC(=O)C1CCC(=O)N1CCc1ccccc1 (stereo not drawn)	i	·	i	·	·	·	·	·	·	·
Cc1ccc(C(=O)Nc2ccccc2C(=O)N2CCOCC2)cc1[N+](=O)[O-]	i	6.9*	i	·	0.0065	0.004	0.031	0.0072	0.018	0.0096
CCOC(=O)c1ccc(NC(=S)N2CCN(C(=O)C3CCCO3)CC2)cc1 (stereo not drawn)	i	·	i	·	·	·	·	·	·	·
O=C(CSc1nnc(SCc2cccc3ccccc23)s1)N/N=C/c1c[nH]c2ccccc12	i	-3.9*	i	-9	0.0057*	0.014*	0.024*	0.0089*	0.024*	?
Cn1c(SCC(=O)c2cc(Cl)c(Cl)s2)nnc1-c1ccco1	i	-5.3*	i	4	0.0071	0.03*	0.032	0.022*	0.025	0.017*
CC1CCN(C(=S)NC(=O)c2cccs2)CC1	i	56*	i	0	0.033*	0.083*	?	0.055*	0.069*	0.019*

High-throughput results deposited in PubChem by several laboratories.
